Experimental data taken from PubChem BioAssay AID588479 (NMMLSC, 2011).
Records with an inconclusive call do not appear. Calls of active or inactive are those of the source.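 The calls were made as follows: active = eight-GTPase mean potency score over 50, needing half-effect dose up to 10 µM and response span 30% or more; inconclusive = no clear call, values can overlap the other calls; inactive = the rest.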

Assays:
Assay in all cases: inhibitors of GTP binding to eight small GTPases, SAR follow-up, biochemical, round 1 SAR, Mg buffer, multiplex flow cytometry (AID 588479)
Cdc42ACT = conditions: multiplex GST-GTPase beads, Bodipy-GTP binding, constitutively active; for response, lower = inhibition: at 100 µM (top of the series)
How it was run: (§1)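 Test system: GST-GTPase bead multiplex, wild-type and constitutively active forms. Medium: mg buffer, pH 7.5, with 1 mM MgCl2. Reagent: Bodipy-FL-GTP at 100 nM final. Schedule: binding incubation 40–45 min, 4 °C. Technique: flow cytometry, green median fluorescence per bead. Control set: DMSO wells as high control, 0.5 mM unlabeled GTP as low control.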

RacWT = conditions: multiplex GST-GTPase beads, Bodipy-GTP binding, wild type; for response, lower = inhibition: at 100 µM (top of the series)
How it was run: as §1

Cdc42WT = conditions: multiplex GST-GTPase beads, Bodipy-GTP binding, wild type; for response, lower = inhibition: at 100 µM (top of the series)
How it was run: as §1

RhoWT = conditions: multiplex GST-GTPase beads, Bodipy-GTP binding, wild type; for response, lower = inhibition: at 100 µM (top of the series)
How it was run: as §1

RacACT = conditions: multiplex GST-GTPase beads, Bodipy-GTP binding, constitutively active; for response, lower = inhibition: at 100 µM (top of the series)
How it was run: as §1

RasACT = conditions: multiplex GST-GTPase beads, Bodipy-GTP binding, constitutively active
How it was run: as §1

Molecule `CC1(C)Cc2c(sc(NC(=S)NC(=O)c3cccc(F)c3)c2C(=O)O)CO1` has an EC50 (Cdc42ACT) of 465 nM, an EC50 (RacWT) of 471 nM and an EC50 (Cdc42WT) of 493 nM. The EC50 (RhoWT) was 499 nM and the EC50 (RacACT) was 466 nM.
For `CC1(C)Cc2c(sc(NC(=S)Nc3ccccc3)c2C(=O)O)CO1`, the “response, lower = inhibition” value (Cdc42ACT) was “inactive”, the EC50 (RasACT) was 1780 nM and the “response, lower = inhibition” value (RacWT) was “inactive”. The “response, lower = inhibition” value (Cdc42WT) was “inactive”, the “response, lower = inhibition” value (RhoWT) was “inactive” and the “response, lower = inhibition” value (RacACT) was “inactive”.
With `CC1(C)Cc2c(sc(NC(=S)NC(=O)c3ccccc3Br)c2C(=O)O)CO1` the “response, lower = inhibition” value (Cdc42ACT) was “inactive”, the “response, lower = inhibition” value (RacWT) was “inactive” and the EC50 (Cdc42WT) was 69 nM. The EC50 (RhoWT) was 70 nM and the EC50 (RacACT) was 71 nM.
`CC1(C)Cc2c(sc(NC(=S)NC(=O)c3cccc(Br)c3)c2C(=O)O)CO1` was tested, and the “response, lower = inhibition” value (Cdc42ACT) was “inactive”, the “response, lower = inhibition” value (RacWT) was “inactive” and the “response, lower = inhibition” value (Cdc42WT) was “inactive”. The “response, lower = inhibition” value (RhoWT) was “inactive” and the “response, lower = inhibition” value (RacACT) was “inactive”.
For `COC(=O)c1c(N)sc2c1CC(C)(C)OC2`, the “response, lower = inhibition” value (Cdc42ACT) was “inactive”.
For `CC1(C)CCc2sc(NC(=S)NC(=O)c3ccccc3)c(C(=O)O)c2C1`, the EC50 (Cdc42ACT) was 106 nM, the EC50 (RacWT) was 89 nM and the EC50 (Cdc42WT) was 99 nM. It also gave an EC50 (RhoWT) of 81 nM and an EC50 (RacACT) of 109 nM.
Work on `COc1cccc(C(=O)NC(=S)Nc2sc3c(c2C(=O)O)CC(C)(C)OC3)c1` yielded an EC50 (Cdc42ACT) of 122 nM, an EC50 (RacWT) of 141 nM and an EC50 (Cdc42WT) of 118 nM. It also gave an EC50 (RhoWT) of 111 nM and an EC50 (RacACT) of 122 nM.
In the case of `CC1(C)Cc2c(sc(NC(=O)Cc3ccccc3)c2C(=O)O)CO1`, the “response, lower = inhibition” value (Cdc42ACT) is reported as “inactive”, the “response, lower = inhibition” value (RacWT) is reported as “inactive” and the “response, lower = inhibition” value (Cdc42WT) is reported as “inactive”. The “response, lower = inhibition” value (RhoWT) was “inactive” and the “response, lower = inhibition” value (RacACT) was “inactive”.
For `COc1ccc(C(=O)NC(=S)Nc2sc3c(c2C(=O)O)CC(C)(C)OC3)cc1`, the EC50 (Cdc42ACT) was 143 nM, the EC50 (RacWT) was 133 nM and the EC50 (Cdc42WT) was 127 nM. It also gave an EC50 (RhoWT) of 139 nM and an EC50 (RacACT) of 142 nM.
With `Cc1ccc(NC(=O)Nc2sc3c(c2C(=O)O)CCN(C)C3)cc1` the “response, lower = inhibition” value (Cdc42ACT) was “inactive”, the “response, lower = inhibition” value (RacWT) was “inactive” and the “response, lower = inhibition” value (Cdc42WT) was “inactive”. The “response, lower = inhibition” value (RhoWT) was “inactive” and the “response, lower = inhibition” value (RacACT) was “inactive”.
`CCOC(=O)c1c(N)sc2ccccc12` was tested, and the “response, lower = inhibition” value (Cdc42ACT) was “inactive”, the “response, lower = inhibition” value (RacWT) was “inactive” and the “response, lower = inhibition” value (Cdc42WT) was “inactive”. For the same molecule, the “response, lower = inhibition” value (RhoWT) was “inactive” and the “response, lower = inhibition” value (RacACT) was “inactive”.
`CC1(C)Cc2c(sc(NC(=S)NC(=O)c3ccc(Br)cc3)c2C(=O)O)CO1` was tested, and the EC50 (Cdc42ACT) was 170 nM, the EC50 (RacWT) was 214 nM and the EC50 (Cdc42WT) was 154 nM. For the same molecule, the EC50 (RhoWT) was 280 nM and the EC50 (RacACT) was 204 nM.
In the case of `CCOC(=O)c1c(NC(=O)Nc2ccc(C)cc2)sc2c1CCN(C)C2`, the “response, lower = inhibition” value (Cdc42ACT) is reported as “inactive”.
For `CCOC(=O)c1c(NC(=O)Nc2ccc(F)cc2)sc2c1CCN(C)C2`, the “response, lower = inhibition” value (Cdc42ACT) was “inactive”.
In the case of `CC1(C)Cc2c(sc(NC(=S)NC(=O)c3ccccc3F)c2C(=O)O)CO1`, the EC50 (Cdc42ACT) is reported as 60 nM, the EC50 (RacWT) is reported as 58 nM and the EC50 (Cdc42WT) is reported as 64 nM. For the same molecule, the EC50 (RhoWT) was 65 nM and the EC50 (RacACT) was 59 nM.
